This is an account of results in PubChem BioAssay.

Active and inactive are the calls of the source.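 How the source made its calls, unless noted: active means compounds giving at least 50% inhibition in the cell-based MKP-3 phosphatase rescue imaging test; inactive means the rest.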

The nature of test [1]: inhibitors of TNFa-induced NFkB p65 translocation, primary screen, imaging, HUVEC, MLSMR starter and 10KST1 sets (AID 438;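 active means inhibition above 20% together with a positive visual image hit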;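 further: compound added about 3h40 before a 20 min TNFalpha stimulation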;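 on inhibition: signal is the nuclear over cytoplasmic p65 intensity ratio per well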). Particulars: HUVEC TNFa-induced p65 nuclear translocation; cell count: measured here: nuclei count (cytotoxicity indicator), at 2.08 µM; inhibition: at 2 µM, stronger effect = higher value, 0% TNFa-plus-vehicle, 100% no-TNFa wells.
Test [2] is described as follows: endothelial E-selectin expression blockers – imaging, HUVEC, immunofluorescence, MLSMR starter and 10KST1 sets, primary screen (AID 487;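 active means visually confirmed hit in the image check and inhibition above 20%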;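 on inhibition: signal is fraction of cell area covered by stained E-selectin grains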;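 on nuclei count: 100% = median nuclei count of all wells on the same plate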). Particulars: HUVEC TNFalpha-induced E-selectin immunofluorescence imaging, at 2 µM; inhibition: stronger effect = higher value; nuclei count: measured here: cell number, toxicity.
The nature of test [3]: Primary imaging screen for DUSP6 inhibitors that restore phospho-Erk in transfected HeLa cells, chemical complementation (AID 609).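 On inhibition: phospho-Erk level distribution per well compared with pooled transfected vehicle control wells.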 Particulars: HeLa MKP-3 transfected, phospho-Erk imaging KS statistic, at 10 µM, cells stimulated with TPA for 15 min.
The target in test [4] is Dual specificity protein phosphatase 6 (Homo sapiens) (UniProt Q16828). Described as above. The note with it: HeLa MKP-3 transfected, phospho-Erk imaging KS statistic; at 10 µM; stronger effect = higher value; cells stimulated with TPA for 15 min.
The target of test [5] is Voltage-gated potassium channel subunit beta-2 (Rattus norvegicus) (UniProt P62483). Nature of the test: inhibitors of rat Kvbeta2 reductase activity – biochemical, NADPH fluorescence, primary screen (AID 622;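 active means fluorescence slope higher than the sample average by over 3 SD, cut at about -0.22 in these data, passing the limit was not always enough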;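 further: slope of raw intensity against log time taken from 70 to 1610 s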). Particulars: recombinant KvBeta, 4-cyanobenzaldehyde reduction, at 10 µM, stronger effect = higher value.
Test [6] shares this target. The test can be described thus: enhancers of rat Kvbeta2 NADPH turnover – biochemical, NADPH fluorescence, primary screen (AID 623;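 active means NADPH fluorescence slope more negative than the mean of all samples by about 3 SD, 99.7% confidence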;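 further: fluorescence intensity change per second fitted from 20 to 320 s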). Particulars: Recombinant KvBeta, NADPH fluorescence decrease slope, 10 min; at 10 µM; stronger effect = lower value.
For test [7], the target named is Muscarinic acetylcholine receptor M4 (Homo sapiens) (UniProt P08173). Nature of the test: M4-linked GIRK flux change, two-sided – cell-based, HEK293 M4/GIRK, thallium flux, BTC-AM, M4 allosteric agonist project, primary screen (AID 625;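 active means fluorescence slope after compound addition differing from the mean of all tested samples at 99.7% confidence, mostly higher but some lower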;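 further: thallium influx through GIRK channels coupled to M4 in HEK293 cells with BTC-AM dye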). The note with it: at 10 µM, actives lie on both sides. The method in brief:
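Material: HEK293 cells with M4 receptor and GIRK channels; Times: cells overnight at 37 °C, BTC-AM loading 1 h, reads 2 min total; Technique: kinetic BTC-AM fluorescence sampled at 1 Hz, 10 s pre-addition baseline; Read-out basis: slope over 15–24 s of trace normalized to starting intensity; Controls: carbachol positive, DMSO negative.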

The nature of test [8]: inhibitors of larval lipid processing in zebrafish, primary screen, whole organism, PED6 fluorescence, gall bladder and intestine (AID 686;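 active means a full or partial loss of lipid-probe fluorescence in the fish gall bladder, intestine or both, judged by eye; inactive means no fluorescence loss, or compound toxic to the fish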;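 further: larvae 5 to 7 days old with five fish per well; signal comes from phospholipase A2 cleavage of quenched PED6 carried via bile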). The note with it: Zebrafish larvae PED6 lipid processing, fluorescence scoring; screened at 20 µM (by protocol). The procedure, abridged:
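Incubation: overnight exposure of larvae to compound plus PED6 / Test system: live zebrafish larvae aged 5-7 days, whole organism / Amount: 5 larvae per well / Read-out basis: visual per-well fluorescence inhibition score / Signal: visual fluorescence microscopy scoring of gall bladder, gut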

A short description of test [9]: loss of swimming-algae plug formation – whole organism, Chlamydomonas reinhardtii, WT vs cilia-less mutant, absorbance, 96-well, primary screen (AID 463189;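 active means inhibition at or above 50% relative to wild type and mutant plate controls; inactive means inhibition below 50%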;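 further: 0% = wild type cc124 cells in DMSO and 100% = ciliumless bld1 mutant cells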). The note with it: Chlamydomonas reinhardtii gravitaxis, OD600 absorbance, 2 days; at 10 µM; stronger effect = higher value.
[10] abbreviates: measured here: cell density z-score.
The mark [11] stands for this setting: measured here: nuclear c-Myc green intensity z-score.
[12] abbreviates: measured here: nuclear pErk red intensity z-score, stronger effect = higher value.

Sequence of Muscarinic acetylcholine receptor M4 (Homo sapiens) (P08173 whole entry, looked up): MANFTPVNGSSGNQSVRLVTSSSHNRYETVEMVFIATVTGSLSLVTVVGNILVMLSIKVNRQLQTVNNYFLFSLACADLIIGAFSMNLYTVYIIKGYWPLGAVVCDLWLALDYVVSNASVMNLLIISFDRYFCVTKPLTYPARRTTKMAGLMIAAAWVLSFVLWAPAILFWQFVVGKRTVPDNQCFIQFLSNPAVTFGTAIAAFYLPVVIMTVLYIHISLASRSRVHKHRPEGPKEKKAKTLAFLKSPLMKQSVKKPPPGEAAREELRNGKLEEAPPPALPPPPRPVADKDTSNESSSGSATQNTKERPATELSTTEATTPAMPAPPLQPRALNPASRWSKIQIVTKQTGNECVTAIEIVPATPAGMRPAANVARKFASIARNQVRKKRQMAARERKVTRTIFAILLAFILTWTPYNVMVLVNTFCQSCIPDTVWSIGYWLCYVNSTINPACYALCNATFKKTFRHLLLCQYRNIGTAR
Sequence of Dual specificity protein phosphatase 6 (Homo sapiens) (Q16828 whole entry, looked up): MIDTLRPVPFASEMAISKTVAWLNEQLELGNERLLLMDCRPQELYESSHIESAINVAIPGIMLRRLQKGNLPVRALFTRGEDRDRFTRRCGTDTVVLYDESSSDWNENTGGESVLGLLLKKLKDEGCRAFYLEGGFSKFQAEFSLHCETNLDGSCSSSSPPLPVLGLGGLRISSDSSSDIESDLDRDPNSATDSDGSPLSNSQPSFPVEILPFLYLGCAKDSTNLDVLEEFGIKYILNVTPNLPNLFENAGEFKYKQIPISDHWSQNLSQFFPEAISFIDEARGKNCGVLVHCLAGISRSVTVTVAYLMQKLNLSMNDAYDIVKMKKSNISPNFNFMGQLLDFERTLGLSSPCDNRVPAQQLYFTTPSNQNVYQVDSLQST
Sequence of Voltage-gated potassium channel subunit beta-2 (Rattus norvegicus) (P62483 whole entry, looked up): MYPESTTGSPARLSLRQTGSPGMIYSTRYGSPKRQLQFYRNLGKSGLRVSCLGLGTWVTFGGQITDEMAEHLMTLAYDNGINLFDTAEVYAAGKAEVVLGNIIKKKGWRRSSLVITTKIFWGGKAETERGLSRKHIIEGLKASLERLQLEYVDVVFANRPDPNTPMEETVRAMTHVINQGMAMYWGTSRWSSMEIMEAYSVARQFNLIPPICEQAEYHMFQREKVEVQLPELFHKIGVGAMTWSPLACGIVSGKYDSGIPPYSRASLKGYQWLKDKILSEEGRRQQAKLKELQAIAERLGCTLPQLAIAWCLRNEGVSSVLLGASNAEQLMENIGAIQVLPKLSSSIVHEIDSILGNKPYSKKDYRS

As to `CCc1nc2n[nH]c(N)c2c2c1CCCC2`, the cell count in test [1] stood at 410. Besides, the inhibition – broadly, the change of the read-out against control, counted positive when it falls – is -3% (inactive) in test [1], -224% (inactive) in [2], 5.42% (inactive) in [4] and 2.25% (inactive) in test [9]. This molecule also had a nuclei count in [2] of 194%. In addition, the z-score is 1.38 in test [3] (setting [10]), -1.2 in [3] (setting [11]) and -1.94 in [3] (setting [12]). Besides, the fluorescence slope in [5] is -0.476 (inactive); in test [7] it was 0.00476 (inactive). The NADPH fluorescence slope in [6] is -5.3e-05 (inactive). In addition, the outcome in [8] was “inactive; toxic”.
As for `Cc1ccc(C(=O)C2C(c3cccs3)NC(=O)NC2(O)C(F)(F)F)cc1` (centres undefined), the cell count in test [1] worked out at 716. For the same molecule, the inhibition in test [1] is -7.3% (inactive); in test [2], -170% (inactive); in test [4], -4.27% (inactive); in test [9], -6.21% (inactive). Also, the nuclei count in [2] was found to be 142%. Moreover, the z-score in test [3] (setting [10]) was -0.552; in test [3] (setting [11]) it was -0.778; in test [3] (setting [12]), 0.548. The fluorescence slope was -0.482 (inactive) in test [5] and 0.00668 (inactive) in test [7]. Further, in [6], the NADPH fluorescence slope is -7.6e-05 (inactive). In addition, the molecule was called inactive in [8].
In the case of `Brc1ccc(-c2cnnc(N3CCCC3)n2)cc1`, the cell count in test [1] was 399. Besides, the inhibition in [1] is -2.1% (inactive); in test [2], -57.7% (inactive); in [4], -0.608% (inactive); in test [9] it was 42.9% (inactive). Besides, the nuclei count in [2] is 130%. Moreover, the z-score in [3] (setting [10]) was -1.38; in test [3] (setting [11]), 0.891; in test [3] (setting [12]), -0.195. For the same molecule, the values for the fluorescence slope in [5] and in test [7] were -0.415 (inactive) and 0.005 (inactive), respectively. In addition, the NADPH fluorescence slope in test [6] was -1.2e-05 (inactive). Also, the result in test [8] was inactive.
In the case of `COc1cccc(Cn2c(NCc3ccco3)nc3c2c(=O)n(C)c(=O)n3C)c1`, the cell count in test [1] was determined as 704. The inhibition is -6.1% (inactive) in test [1], -198% (inactive) in test [2], 27.8% (inactive) in test [4] and 0.377% (inactive) in test [9]. For the same molecule, the nuclei count in test [2] amounted to 180%. The z-score in [3] (setting [10]) was 0.733; in test [3] (setting [11]), 0.0104; in test [3] (setting [12]), 0.0373. The fluorescence slope was -0.476 (inactive) in [5] and 0.00767 (inactive) in [7]. Besides, in test [6], the NADPH fluorescence slope is -0.000112 (inactive). The molecule was classed as inactive in test [8].
Regarding `CCCCCSc1nc(N2CCOCC2)c2c(c1C#N)CC(C)(C)OC2`, the cell count in test [1] came to 527. In addition, the inhibition in [1] is -4.1% (inactive); in test [2] it was 47.4% (inactive); in [4], -11.4% (inactive); in [9], 16.6% (inactive). The same molecule showed a nuclei count in test [2] of 82.5%. Further, the z-score in test [3] (setting [10]) is -0.00236; in test [3] (setting [11]) it was 0.148; in test [3] (setting [12]), -1.7. The fluorescence slope is -0.426 (inactive) in test [5] and 0.00771 (inactive) in test [7]. For the same molecule, the NADPH fluorescence slope in [6] is 1.5e-05 (inactive). Besides, in test [8], the result was inactive.
`COc1ccccc1C(=O)NCC(=O)n1nc(C)cc1C`: the cell count in test [1] turned out to be 542. Moreover, the inhibition in [1] was -13.5% (inactive); in test [2] it was -24% (inactive); in test [4] it was 19.8% (inactive); in test [9], -1.54% (inactive). The molecule also yielded a nuclei count in [2] of 146%. Further, the results for the z-score in test [3] (setting [10]), in test [3] (setting [11]) and in test [3] (setting [12]) were 0.666, 0.744 and -0.112, respectively. In addition, the values for the fluorescence slope in test [5] and in test [7] were -0.331 (inactive) and 0.0067 (inactive), respectively. Also, the NADPH fluorescence slope in [6] is -5.1e-05 (inactive). Besides, the molecule was called inactive in test [8].
Take `CCC(=O)Nc1cccc(-c2nnc(SCC(=O)NCc3ccco3)n2C)c1`: in [1], the cell count came to 615. For the same molecule, the inhibition in test [1] is -0.2% (inactive); in test [2] it was 47.2% (inactive); in test [4], 18.4% (inactive); in test [9], -16.4% (inactive). The molecule also had a nuclei count in test [2] of 92.3%. Further, the z-score is 1.47 in test [3] (setting [10]), -0.507 in test [3] (setting [11]) and -1.13 in [3] (setting [12]). Also, the figures for the fluorescence slope in test [5] and in [7] were -0.51 (inactive) and 0.00589 (inactive), respectively. For the same molecule, the NADPH fluorescence slope in test [6] was -4e-05 (inactive). In addition, the call in test [8] was inactive.
With `CC(C)Cc1nc(N2CCN(C(=O)Cc3ccccc3)CC2)c(C#N)c2c1COC(C)(C)C2`, the cell count in test [1] amounted to 601. Besides, the inhibition was -8.9% (inactive) in test [1], -80.2% (inactive) in [2], 9.07% (inactive) in test [4] and 13.3% (inactive) in test [9]. In [2], this molecule yielded a nuclei count of 153%. Also, the z-score in [3] (setting [10]) was -0.132; in test [3] (setting [11]), -0.0812; in test [3] (setting [12]) it was -0.136. Besides, the values for the fluorescence slope in [5] and in test [7] were -0.453 (inactive) and 0.00471 (inactive), respectively. Moreover, the NADPH fluorescence slope in test [6] was -0.000102 (inactive). In addition, the result in [8] was inactive.
Regarding `CCOC(=O)CNC(=O)CNC(=O)c1ccc(OCC(C)C)cc1`, the cell count in test [1] worked out at 694. The inhibition in test [1] is 2.1% (inactive); in [2], -9.7% (inactive); in test [4] it was -5.81% (inactive); in test [9], -6.07% (inactive). For the same molecule, the nuclei count in test [2] was found to be 146%. Besides, the z-score in [3] (setting [10]) amounted to 0.797; in [3] (setting [11]), 0.341; in test [3] (setting [12]), 0.093. In addition, the fluorescence slope in [5] is -0.458 (inactive); in [7], 0.00522 (inactive). The NADPH fluorescence slope in [6] was -5.4e-05 (inactive). Further, the call in test [8] was inactive.
As to `COc1ccc(CCn2c(=N)c(C(=O)NCc3ccco3)cc3c(=O)n4ccccc4nc32)cc1OC`, the cell count in [1] stood at 633. The inhibition in [1] was -2.8% (inactive); in test [2], -94.3% (inactive); in test [4] it was 14.4% (inactive); in test [9] it was -2.16% (inactive). For the same molecule, the nuclei count in test [2] was 174%. Besides, the z-score in test [3] (setting [10]) is 1.26; in test [3] (setting [11]), -0.19; in test [3] (setting [12]), 0.299. For the same molecule, the fluorescence slope was -0.507 (inactive) in test [5] and 0.00335 (inactive) in test [7]. Further, in [6], the NADPH fluorescence slope was -2.1e-05 (inactive). In addition, the molecule was classed as inactive in [8].
As to `COc1cc(C)nc(Nc2nc(C)c(C(C)=O)s2)n1`, in test [1], the cell count worked out at 393. For the same molecule, the inhibition in test [1] was 0% (inactive); in [2], -89% (inactive); in test [4], 43.2% (inactive); in test [9], 46.4% (inactive). The molecule also displayed a nuclei count in [2] of 125%. The z-score in test [3] (setting [10]) was 1.97; in test [3] (setting [11]), -1.71; in test [3] (setting [12]), -0.786. Also, the fluorescence slope is -0.456 (inactive) in test [5] and 0.00495 (inactive) in test [7]. Moreover, the NADPH fluorescence slope in test [6] is -8.3e-05 (inactive). For the same molecule, the outcome in test [8] was inactive.
With `Cc1ccc(-n2ncc3c(NCCCN4CCCC4=O)ncnc32)c(C)c1`, the cell count in test [1] worked out at 563. In addition, the inhibition was -12.5% (inactive) in test [1], -40.1% (inactive) in [2], 13.4% (inactive) in test [4] and 0.102% (inactive) in test [9]. The molecule also came in with a nuclei count in [2] of 134%. Also, the values for the z-score in test [3] (setting [10]), in test [3] (setting [11]) and in test [3] (setting [12]) were 0.612, -0.125 and -2.3, respectively. Also, the figures for the fluorescence slope in test [5] and in test [7] were -0.358 (inactive) and 0.00773 (inactive), respectively. For the same molecule, the NADPH fluorescence slope in [6] was 1.3e-05 (inactive). The call in test [8] was inactive.
As to `Cc1cc(=O)oc(C)c1C(=O)NCC(C)NC(=O)c1c(C)cc(=O)oc1C` (centres undefined), the cell count in test [1] came out at 531. The inhibition in [1] was 3.7% (inactive); in [2], 32.8% (inactive); in [4] it was 19.8% (inactive); in test [9], 20.8% (inactive). In [2], the nuclei count came to 164%. The z-score in test [3] (setting [10]) was 0.5; in test [3] (setting [11]), -1.12; in test [3] (setting [12]), -0.355. For the same molecule, the fluorescence slope in test [5] was -0.384 (inactive); in test [7], 0.00562 (inactive). Further, the NADPH fluorescence slope in test [6] is -5.3e-05 (inactive). In [8], the result was inactive.
